# Assay results from ChEMBL document CHEMBL6083194, “Discovery and evaluation of 3-(2-isocyanobenzyl)-1H-indole derivatives as potential quorum sensing inhibitors for the control of Pseudomonas aeruginosa infections in vitro” (RSC Med Chem, 2024).
# Calls of active or inactive are those of the source. The rule behind the calls is not given here.
# How the values were obtained:
# [1] = Inhibition of quorum sensing system in Pseudomonas aeruginosa PAO1
# How it was run: (§1)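 Plate screen. CV026 grown overnight in LB with 50 μg ml−1 kanamycin; 15 μl seeded into 15 ml LB agar (1.0% agarose) containing 20 μM C4-HSL. PAO1 plates run in parallel. Test colonies inoculated by toothpick, incubated overnight at 37 °C. Ring of colourless viable cells around the colony scored as inhibition.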
# Pseudomonas aeruginosa [2] = experiment: Inhibition of pyocyanin production in Pseudomonas aeruginosa PAO1 at 1/2 time MIC incubated for 18 hrs; assay type: functional
# How it was run: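 Overnight PAO1 in LB diluted to OD600 = 0.05, subcultured 5–7 h to mid-log, rediluted to OD600 = 0.05. 5 mL with compound grown 18 h at 37 °C, 200 rpm. Supernatant extracted with 3 mL chloroform, back-extracted into 0.2 M HCl, absorbance at 520 nm.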
# Pseudomonas aeruginosa [3] = experiment: Inhibition of biofilm formation in Pseudomonas aeruginosa PAO1 at 1/2 times MIC incubated for 24 hrs crystal violet staining based SEM assay; assay type: functional
# [4] = Inhibition of quorum sensing system in Chromobacterium violaceum CV026; how it was run: as §1
# Pseudomonas aeruginosa [5] = experiment: Inhibition of biofilm formation in Pseudomonas aeruginosa PAO1 incubated for 24 hrs crystal violet staining based SEM assay; assay type: functional, organism-based
# Pseudomonas aeruginosa [6] = experiment: Inhibition of rhamnolipid production in Pseudomonas aeruginosa PAO1 at 1/2 to 1/4 times MIC by orcinol method; assay type: functional, organism-based
# How it was run: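 Overnight PAO1 diluted 1:100 into LB with compound, 37 °C, 180 rpm; DMSO control. Supernatant (100 μL) mixed with 900 μL 0.19% orcinol in 53% H2SO4, heated 30 min at 80 °C, cooled, read at 421 nm.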
# Pseudomonas aeruginosa [7] = experiment: Antibacterial activity against Pseudomonas aeruginosa PAO1 by serial dilution method; assay type: functional
# How it was run: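 PAO1 in LB, 37 °C. MIC by CLSI 2-fold serial dilution in Mueller–Hinton broth, inoculum 1–5 × 10^5 CFU mL−1, DMSO stocks. Growth curves: overnight culture diluted to OD600 = 0.05, subcultured to mid-log, rediluted to OD600 = 0.05, 3 mL with compound; OD620 read at 1, 3, 5, 7, 9, 11 and 24 h at 37 °C; DMSO negative control.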
# Pseudomonas aeruginosa [8] = experiment: Inhibition of biofilm formation in Pseudomonas aeruginosa PAO1 at 1/4 times MIC incubated for 24 hrs crystal violet staining based SEM assay; assay type: functional
SMILES,inhibition [1],inhibition (Pseudomonas aeruginosa [2]),inhibition (INH) (Pseudomonas aeruginosa [3]) [%],inhibition [4],inhibition (Pseudomonas aeruginosa [5]),inhibition (Pseudomonas aeruginosa [6]),MIC (Pseudomonas aeruginosa [7]) [µg/mL],inhibition (INH) (Pseudomonas aeruginosa [2]) [%],inhibition (INH) (Pseudomonas aeruginosa [8]) [%]
Cc1cccc2c(Cc3ccccc3C#N)c[nH]c12,Active,Active,40,Active; Showed Higher Activity,Dose-dependent-effect,,,,
N#Cc1cc(F)ccc1Cc1c[nH]c2ccccc12,Active; Strong Inhibition Observed,Active; Showed Higher Activity Than Positive Control Rsv,19,Active; Showed Higher Activity,Dose-dependent-effect,Active,48,,
N#Cc1ccc(Br)cc1Cc1c[nH]c2ccccc12,Active,Active,21,Active,Dose-dependent-effect,,,,
Cc1ccc(Cc2c[nH]c3ccccc23)c(C#N)c1,Active; Strong Inhibition Observed,,1,,Dose-dependent-effect,,,60,
Cc1cccc2[nH]cc(Cc3ccccc3C#N)c12,Active,Active; Showed Higher Activity Than Positive Control Rsv,17,Active; Showed Higher Activity,Dose-dependent-effect,,,,
CC(C)(C)OC(=O)n1c(-c2ccccc2)c(Cc2ccccc2C#N)c2ccccc21,,Active; Showed Higher Activity Than Positive Control Rsv,,,Dose-dependent-effect,,,,
N#Cc1cccc(Cl)c1Cc1c[nH]c2ccccc12,Active; Strong Inhibition Observed,Active; Showed Higher Activity Than Positive Control Rsv,4,Active; Showed Higher Activity,Dose-dependent-effect,Active,24,,
Cc1ccc(C#N)c(Cc2c[nH]c3ccccc23)c1,Active; Strong Inhibition Observed,Active,24,,Dose-dependent-effect,,,,
Cc1[nH]c2ccccc2c1CCc1ccccc1C#N,Active; Strong Inhibition Observed,Active,,Active,Dose-dependent-effect,,,,
Cc1cccc(Cc2c[nH]c3ccccc23)c1C#N,Active; Strong Inhibition Observed,Active,27,Active; Showed Higher Activity,Dose-dependent-effect,,,,
N#Cc1ccc(Cl)cc1Cc1c[nH]c2ccccc12,Active,Active,56,,Dose-dependent-effect,,,,
N#Cc1ccc(F)cc1Cc1c[nH]c2ccccc12,Active; Strong Inhibition Observed,Active; Showed Higher Activity Than Positive Control Rsv,19,Active,Dose-dependent-effect,Active,12,,
N#Cc1ccccc1Cc1c[nH]c2ccc(Br)cc12,Active; Strong Inhibition Observed,,39,Active; Showed Higher Activity,Dose-dependent-effect,,,64,
N#Cc1ccccc1Cc1c[nH]c2ccc(Cl)cc12,Active,Active,11,Active; Showed Higher Activity,Dose-dependent-effect,,,,
Cn1cc(Cc2ccccc2C#N)c2ccccc21,,Active,,,Dose-dependent-effect,,,,
CCOC(=O)C(C#N)Cc1c[nH]c2ccccc12 (configuration not stated),Active; Strong Inhibition Observed,Active,,,Dose-dependent-effect,,,,
Cc1c(Cc2ccccc2C#N)c2ccccc2n1C(=O)OC(C)(C)C,,Active,,,Dose-dependent-effect,,,,

SMILES,inhibition [1],inhibition (Pseudomonas aeruginosa [2]),inhibition (INH) (Pseudomonas aeruginosa [3]) [%],inhibition [4],inhibition (Pseudomonas aeruginosa [5]),inhibition (Pseudomonas aeruginosa [6]),MIC (Pseudomonas aeruginosa [7]) [µg/mL],inhibition (INH) (Pseudomonas aeruginosa [2]) [%],inhibition (INH) (Pseudomonas aeruginosa [8]) [%]
N#Cc1ccccc1Cc1c[nH]c2cccc(F)c12,,Active,35,,Dose-dependent-effect,,,,
N#Cc1ccccc1Cc1c[nH]c2cc(Cl)ccc12,Active,Active,26,,Dose-dependent-effect,,,,
N#Cc1ccccc1Cc1c[nH]c2ccccc12,Active; Strong Inhibition Observed,Active; Showed Higher Activity Than Positive Control Rsv,38,Active; Showed Higher Activity,Dose-dependent-effect,Active,96,,15
CCOC(=O)C(C#N)c1c[nH]c2ccccc12 (configuration not stated),,Active,,Active,Dose-dependent-effect,,,,
N#Cc1ccccc1Cc1c[nH]c2cc(Br)ccc12,,Active,21,,Dose-dependent-effect,,,,
Cc1ccc2c(Cc3ccccc3C#N)c[nH]c2c1,Active,Active; Showed Higher Activity Than Positive Control Rsv,7,Active; Showed Higher Activity,Dose-dependent-effect,,,,
CC(c1ccccc1C#N)c1c[nH]c2ccccc12 (configuration not stated),Active; Strong Inhibition Observed,Active,,,Dose-dependent-effect,,,,
N#CCCc1c[nH]c2ccccc12,Active; Strong Inhibition Observed,Active,,Active; Showed Higher Activity,Dose-dependent-effect,,,,9
Cc1ccc2[nH]cc(Cc3ccccc3C#N)c2c1,Active,Active,50,Active,Dose-dependent-effect,,,,
N#Cc1ccccc1Cc1ccccc1,,Active,,,Dose-dependent-effect,,,,
COc1cccc2[nH]cc(Cc3ccccc3C#N)c12,Active; Strong Inhibition Observed,Active,21,,Dose-dependent-effect,,,,
N#Cc1cccc(F)c1Cc1c[nH]c2ccccc12,Active; Strong Inhibition Observed,Active,49,Active; Showed Higher Activity,Dose-dependent-effect,,,,
Cc1[nH]c2ccccc2c1Cc1ccccc1C#N,Active,Active,13,,Dose-dependent-effect,,,,
N#Cc1c(Cl)cccc1Cc1c[nH]c2ccccc12,Active; Strong Inhibition Observed,Active,1,Active,Dose-dependent-effect,,,,
CCc1ccccc1C#N,,Active,,Active; Showed Higher Activity,Dose-dependent-effect,,,,12
Nc1ccccc1Cc1c[nH]c2ccccc12,,Active; Showed Higher Activity Than Positive Control Rsv,,Active; Showed Higher Activity,Dose-dependent-effect,,,,
